High-throughput results (PubChem BioAssay)
Compounds with a hit are over-represented: about 6.4% of the library has one in this group of screens.
Tb MetRS inh: blocks T. brucei methionyl-tRNA synthetase activity; purified T. brucei MetRS, ATP depletion, Kinase-Glo luminescence; inhibition, % at 11.9 µM; AID 624268; 360,000 tested, 0.4% active;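 active = inhibition above a per-plate cutoff of the control wells' mean inhibition plus 3 SD, cut at about 5.5% in these data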;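 also: 0% = DMSO wells median and 100% = median of wells with control inhibitor compound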
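Material: parasite MetRS enzyme / Replication: singlicate, one well per compound / Signal: luminescence of leftover ATP / Schedule: 2 h aminoacylation at 25 °C after 15 min preincubation / Medium: HEPES-MgCl2-KCl buffer plus DTT, spermine, BSA, pyrophosphatase / Doses: 11.9 µM single point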
CHOP inhibitor: inhibitors of CHOP induction in ER stress response; CHO-K1 CHOP-promoter luciferase, tunicamycin-induced, 15-18 h; inhibition, % at 10 µM; 220,000 tested, 3.8% active;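 active = compounds that reduced the stress-induced luciferase reporter signal by more than about 70% of percent inhibition, limit read from the data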;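 also: 0% = tunicamycin plus vehicle and 100% = wells without tunicamycin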
MPTP inh: inhibitors of mitochondrial permeability transition pore; isolated mouse mitochondria, Ca2+ swelling absorbance, 30 min; inhibition, % at 10 µM; 360,000 tested, 1.4% active; AID 602449;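 active = inhibition of 50% or more, scaled per plate between neutral and stimulator controls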;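 also: 0% = DMSO wells given calcium and 100% = 1 mM EGTA wells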
WT yeast gro inh: growth inhibition of WT yeast, mitochondrial fusion screen; mitochondrial fusion phenotypic screen, WT strain; inhibition, % at 10 µM; 190,000 tested, 2.1% active; AID 1362; in the data active = inhibition above about 58%; tested in S. cerevisiae
EBV gp42 block: blocks Epstein-Barr virus glycoprotein 42 binding. Fluorescence polarization binding assay, mP read-out. inhibition, % (tested at 21.74 µM). 220,000 tested, 0.42% active; in the data active = inhibition above about 50%
Target sequence (Q1HVG2 whole entry, looked up): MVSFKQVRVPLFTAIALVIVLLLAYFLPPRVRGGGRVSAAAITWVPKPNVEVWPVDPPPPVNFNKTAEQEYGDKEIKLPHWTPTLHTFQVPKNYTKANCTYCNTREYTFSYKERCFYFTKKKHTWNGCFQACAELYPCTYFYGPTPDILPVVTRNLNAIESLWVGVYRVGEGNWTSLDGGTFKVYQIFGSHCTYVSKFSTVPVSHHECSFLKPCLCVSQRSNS
GRIN3A LBD mod: modulates the human NR3A ligand-binding domain; 340,000 tested, 2.5% active; Tm shift relative to glycine control, % at 25 µM; NR3A LBD differential scanning fluorimetry, Tm shift; 0% = protein alone, 100% = glycine-bound protein;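 active = melting temperature shift of at least 10% of the positive control shift, at one fixed dose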
Starred values were filed as active, the others as inactive.

`O=C(NCCCN1CCCC1=O)c1cccs1` gave Tb MetRS inh -0.5, CHOP inhibitor 17.7, MPTP inh -2.3, WT yeast gro inh 3.6, EBV gp42 block -3.9 and GRIN3A LBD mod 0.3.
Screening CC(C)n1c(=O)[nH][nH]c1=S returned Tb MetRS inh -0.2, CHOP inhibitor -2.3, MPTP inh 4.0, EBV gp42 block -20.0 and GRIN3A LBD mod 1.9.
CCOC(=O)c1c(N)sc2c(OCC)c(Br)ccc12 was read as Tb MetRS inh -0.3, CHOP inhibitor 85.4*, MPTP inh 7.2, WT yeast gro inh 35.9 and EBV gp42 block -0.9.
For CCOCCCNC(=O)C(NC(=O)Cc1cccs1)c1ccccc1 (stereo not drawn) the results were Tb MetRS inh -0.3, CHOP inhibitor 19.4, MPTP inh -0.6, WT yeast gro inh 2.2, EBV gp42 block -13.3 and GRIN3A LBD mod 1.7.
Screening O=S(=O)(c1ccccc1)N(c1ccccc1)S(=O)(=O)c1ccccc1 returned Tb MetRS inh -0.3, MPTP inh -0.2 and GRIN3A LBD mod 11.2*.
For COc1ccc(-c2cc(C(F)(F)F)nc(SCC(=O)NCc3cccs3)n2)cc1 the results were Tb MetRS inh -0.9, CHOP inhibitor 70.3*, MPTP inh -1.1, WT yeast gro inh 8.9, EBV gp42 block -11.9 and GRIN3A LBD mod -15.4.
For O=C(CCCn1c(=O)oc2ccccc21)N1CCN(c2ccccn2)CC1 the results were Tb MetRS inh -0.6, MPTP inh 0.3 and GRIN3A LBD mod -1.3.
Screening CC(=O)c1ccc(NC(=S)NN2C(C)CCCC2C)cc1 (stereo not drawn) returned Tb MetRS inh -1.4, CHOP inhibitor 20.0, MPTP inh 4.3, WT yeast gro inh -7.3, EBV gp42 block 5.5 and GRIN3A LBD mod -0.6.
Cc1c(-c2nc(N)nc(Nc3ccccc3F)n2)oc2ccccc12 was read as Tb MetRS inh -0.6, CHOP inhibitor 71.5*, MPTP inh -1.3, WT yeast gro inh -7.5, EBV gp42 block -16.9 and GRIN3A LBD mod 2.3.
Screening O=C(Cn1ccc2ccccc2c1=O)N1CCN(Cc2ccc3c(c2)OCO3)CC1 returned Tb MetRS inh 0.5, CHOP inhibitor 57.0, MPTP inh -3.1, WT yeast gro inh 8.7, EBV gp42 block -10.1 and GRIN3A LBD mod -0.4.
`O=C(CSc1nnnn1-c1ccc2c(c1)OCCO2)Nc1nc2c(s1)CCCC2` gave Tb MetRS inh -0.5, CHOP inhibitor 86.9*, MPTP inh 1.7, WT yeast gro inh 12.6, EBV gp42 block -0.8 and GRIN3A LBD mod -11.1.
Screening Cc1ccc(C(=O)OCC(=O)Nc2ccc(N(C)C)cc2)cc1NC(=O)c1ccco1 returned Tb MetRS inh -0.5, CHOP inhibitor 5.9, MPTP inh -1.2, WT yeast gro inh -3.8, EBV gp42 block -22.1 and GRIN3A LBD mod 14.6*.
CC(=O)NCCn1c(SCc2ccccc2C)nc2ccccc2c1=O was read as Tb MetRS inh -0.1, CHOP inhibitor 30.9, MPTP inh 5.8, WT yeast gro inh 5.5, EBV gp42 block -5.3 and GRIN3A LBD mod 0.6.
`O=C(O)CSc1c(-c2ccccc2)c2cc(Cl)ccc2[nH]c1=O` gave Tb MetRS inh -0.2, CHOP inhibitor -2.6, MPTP inh -0.4, WT yeast gro inh -10.1, EBV gp42 block -1.0 and GRIN3A LBD mod -5.0.
Screening N#CCC(=O)N/N=C/c1cc(-c2ccccc2)n(-c2ccc(Cl)cc2)c1-c1ccccc1 returned CHOP inhibitor 22.4, WT yeast gro inh 79.7*, EBV gp42 block -26.5 and GRIN3A LBD mod 0.7.
Screening O=C(NN=Cc1ccccc1O)c1cccc([N+](=O)[O-])c1 returned Tb MetRS inh 0.2, MPTP inh -0.4 and GRIN3A LBD mod 2.9.
For Cc1ccc2cc(C#N)c(N3CCCN(S(=O)(=O)c4ccccc4)CC3)nc2c1C the results were Tb MetRS inh 0.0, MPTP inh -0.4 and GRIN3A LBD mod 11.1*.
